Screening results (PubChem)
Mdm2 MdmX PPI: inhibitors of human Mdm2-MdmX association, primary screen, cell-based, luminescence, split luciferase, SaOS-2, uHTS | Protein Mdm4 (Homo sapiens) + E3 ubiquitin-protein ligase Mdm2 (Homo sapiens), … | SaOS-2 split-luciferase Mdm2/MdmX complementation | inhibition, % at 8 µM | 330,000 compounds, 3% hits | AID 485346, 2010;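 active = inhibition of at least 50% at 8 µM in the primary screen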
Target sequence (O15151 whole entry, looked up): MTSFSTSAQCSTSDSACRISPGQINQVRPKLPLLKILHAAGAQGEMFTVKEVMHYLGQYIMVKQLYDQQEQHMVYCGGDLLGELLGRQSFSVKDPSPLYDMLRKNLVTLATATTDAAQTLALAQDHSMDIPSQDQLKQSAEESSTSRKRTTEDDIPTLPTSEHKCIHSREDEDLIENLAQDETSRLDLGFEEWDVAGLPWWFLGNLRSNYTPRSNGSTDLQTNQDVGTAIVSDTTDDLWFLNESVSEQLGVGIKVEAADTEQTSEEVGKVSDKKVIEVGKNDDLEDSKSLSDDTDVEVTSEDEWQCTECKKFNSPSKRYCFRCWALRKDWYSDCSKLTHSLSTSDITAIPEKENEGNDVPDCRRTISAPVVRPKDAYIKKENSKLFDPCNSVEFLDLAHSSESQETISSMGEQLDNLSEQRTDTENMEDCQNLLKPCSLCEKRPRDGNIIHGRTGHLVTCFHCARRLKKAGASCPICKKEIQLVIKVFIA
Target sequence (Q00987 whole entry, looked up): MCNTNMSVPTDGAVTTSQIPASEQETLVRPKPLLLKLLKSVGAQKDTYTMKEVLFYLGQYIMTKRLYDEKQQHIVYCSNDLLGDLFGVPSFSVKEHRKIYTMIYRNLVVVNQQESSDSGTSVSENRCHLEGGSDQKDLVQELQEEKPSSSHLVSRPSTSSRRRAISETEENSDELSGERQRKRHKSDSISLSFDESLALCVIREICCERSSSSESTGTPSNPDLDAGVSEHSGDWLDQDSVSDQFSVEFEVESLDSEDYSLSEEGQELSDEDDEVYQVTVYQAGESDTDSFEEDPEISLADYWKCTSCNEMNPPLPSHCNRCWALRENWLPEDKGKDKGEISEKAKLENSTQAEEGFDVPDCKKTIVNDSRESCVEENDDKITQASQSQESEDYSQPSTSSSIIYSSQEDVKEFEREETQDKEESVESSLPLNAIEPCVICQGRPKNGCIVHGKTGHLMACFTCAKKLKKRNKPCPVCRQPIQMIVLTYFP
aSyn UTR inh: MLPCN primary screen, SNCA 5' untranslated region | alpha-synuclein 5'UTR reporter, inhibitor activity | 300,000 compounds, 0.82% hits | inhibition, % (tested at 7.5 µM); in the data active = inhibition above about 60%;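 also: H4 neuroglioblastoma cells stably carrying SNCA 5'UTR luciferase fusion; 0% = DMSO wells and 100% = positive control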
T cruzi repl: inhibitors of intracellular T. cruzi growth, primary screen, luminescence, NIH3T3 host cells | T. cruzi beta-gal in NIH3T3, 90 h | inhibition, % (test concentration not listed) | 300,000 compounds, 1.4% hits | AID 1885, 2009;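 active = mean inhibition across valid replicates above about 55%, limit read from the data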;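 also: signal also drops with host cell toxicity which is not excluded here; 0% = plate median of DMSO wells and 100% = zero luminescence signal; higher percent means less beta-gal luminescence so fewer parasites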
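System: NIH/3T3 fibroblasts plus reporter T. cruzi. Medium: DMEM plus 2% FBS. Probe or stimulus: 5000 reporter trypomastigotes per well. Compound: single 50 nL compound addition per well in DMSO. Incubation: co-culture of at least 90 h after 3 h attachment. Detection: GalScreen β-gal luminescence, detergent lysis, 60 min. Evaluation: parasite load inhibition, %.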
CSC inhib: cancer stem cell viability inhibitors, primary screen, luminescence; AID 2717, 2010; cancer stem cell-like cells viability; 300,000 compounds, 1.1% hits; inhibition, % at 7.5 µM; in the data active = inhibition above about 75%; tested in HMLE shEcad cells
SKKanGAS inh: S. pyogenes SKKanGAS growth inhibitors in kanamycin, primary screen, streptokinase expression inhibitor project, SKKanGAS strain, BacTiter-Glo luminescence. 6 h. inhibition, % at 7.5 µM. 300,000 compounds, 1.3% hits. AID 1662, 2009;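 active = mean replicate score, as percent of positive control median, at least 50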;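 also: strain carries kanamycin resistance gene driven by streptokinase promoter and grows in 40 µg/ml kanamycin; loss of luminescence reflects streptokinase promoter inhibition or plain growth inhibition; 0% = median of DMSO wells and 100% = positive control at its reference dose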
Mdm2 MdmX conf: Mdm2-MdmX complex disruptors, retested hits, confirmation, luminescence, single concentration | AID 489028, 2010 | shares compounds with Mdm2 MdmX PPI | 10,000 compounds, 55% hits | inhibition, % at 8 µM | Mdm2-MdmX binding, luminescent assay; in the data active = inhibition above about 40%
FLuc counter: full-length luciferase signal inhibition, confirmation, counter-screen for Mdm2/MdmX interaction inhibitor project, cell-based, single concentration, SaOS-2; shares compounds with Mdm2 MdmX PPI; SaOS-2 full-length luciferase counterscreen, luminescence; inhibition, % at 8 µM; 6,200 compounds, 77% hits;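 active = mean inhibition at 8 µM reaching about 37%, which flags the compound as non-specific, limit read from the data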;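 also: p53-null SaOS-2 cells with luciferase driven by a doxycycline-inducible promoter; compound on cells about two nights before reading with doxycycline added after day one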
An asterisk follows results filed as active; ? = inconclusive; . = not tested or not shown. Shown are actives, neighbours in structure and some others; about 5.4% of the full set was active somewhere.

SMILES | Mdm2 MdmX PPI | aSyn UTR inh | T cruzi repl | CSC inhib | SKKanGAS inh | Mdm2 MdmX conf | FLuc counter
COCCCN=C(c1ccco1)n1c(=S)nc(-c2ccco2)n(CCCOC)c1=S | 6.7 | -87.7 | -8.7 | -3.8 | -4.0 | . | .
COc1ccc2[nH]c3c(c2c1)CCNC3=O | 70.7* | -23.4 | -1.6 | -23.2 | -2.2 | 48.5* | 34.4
Cc1nc2ccc3nc(NC(=O)c4ccc5c(c4)OCCO5)sc3c2s1 | 11.4 | -44.7 | -9.6 | -6.8 | -0.2 | . | .
CC(=O)c1ccc(N2CCN(C(=O)c3noc4c3CSc3ccccc3-4)CC2)cc1 | 50.6* | -2.4 | -14.8 | -3.8 | 0.2 | -12.2 | .
CCCCCc1cc(=O)oc2c(C(CCN3CCCC(C)C3)c3ccc(N(C)C)cc3)c(OC)cc(OC)c12 (stereo unspecified) | 96.2* | 22.2 | 37.6 | 108.9* | 1.2 | 26.9 | .
CCN(CC)C(=O)N1c2ccccc2C=Cc2ccccc21 | 84.8* | -101.0 | 2.5 | 43.3 | 16.0 | 79.6* | 33.7
O=C(NC1CCCC1)c1cc2nc(-c3ccccc3)cc(-c3ccccc3)n2n1 | 54.9* | 40.9 | 12.0 | 22.8 | 10.9 | 14.7 | .
COc1cc(/C=C/C(=O)c2ccc(NS(=O)(=O)c3ccc(C)cc3)cc2)ccc1OC(F)F | 92.2* | -46.1 | 42.0 | -7.2 | 28.1 | 42.4* | 61.8*
C[C@H](CO)N1C[C@H](C)[C@@H](CN(C)S(=O)(=O)c2cccs2)Oc2ccc(NC(=O)Nc3ccc(C(F)(F)F)cc3)cc2C1=O | 67.9* | . | . | 60.9 | . | -2.4 | .
O=C1NC(=S)N/C1=C/c1ccc2ccccc2c1 | -6.9 | -83.6 | 2.0 | -3.5 | -0.6 | . | .
Nc1c(S(=O)(=O)c2cccc(Cl)c2)c2nc3ccccc3nc2n1/N=C/c1ccc(O)c(O)c1 | 83.6* | 88.8* | 62.0* | -9.7 | 94.6* | 35.5 | .
CC(C)Oc1cccc(C(=O)NC(=S)Nc2cccc(NC(=O)c3ccccc3Cl)c2)c1 | 5.9 | 10.4 | 13.5 | 12.7 | 17.7 | . | .
O=C(O)C1CCCC2CN3CCc4c([nH]c5ccccc45)C3C(O)C21 (stereo unspecified) | 10.3 | 2.9 | -6.6 | -10.1 | -5.4 | . | .
COc1cc2c(cc1OC)CN(C(=O)c1cccs1)CC2 | 13.8 | -3.6 | 3.1 | -5.3 | -5.6 | . | .
O=C(c1ccccc1-c1ccccc1)N1CCN(c2ccccn2)CC1 | 58.8* | -1.5 | -35.3 | 57.9 | 0.5 | 58.1* | 50.1*
CCN(CC)C(=O)/C(=C/c1cn(S(=O)(=O)N(C)C)c2ccccc12)NC(=O)c1ccc(OC)cc1 | 61.3* | 12.6 | 8.6 | 7.8 | 21.5 | 23.6 | .
COCCn1c(N)c(C(=O)NCC2CCCO2)c2nc3ccccc3nc21 (stereo unspecified) | -15.1 | 27.6 | 7.7 | 4.4 | 17.1 | . | .
NC(N)=N/N=C/c1ccc2cccc(OCc3ccccc3)c2n1 | 50.9* | -20.9 | 56.5* | 38.4 | 17.7 | 60.0* | 81.2*
COc1cc(-c2cc3nc4ccccc4n3c(N)c2C#N)cc(OC)c1OC | 76.6* | ? | 3.4 | 26.0 | 26.6 | 64.4* | 93.0*
CC(=O)NC(c1ccco1)c1cc(F)c2cccnc2c1O (stereo unspecified) | 56.7* | . | . | 21.6 | . | 49.2* | 44.2*
NC(=O)CN1C(=O)C(=O)N(Cc2cccc(C(F)(F)F)c2)C1=O | -9.9 | -6.2 | -4.4 | -7.3 | 2.4 | . | .
NC(=O)CN1C(=O)C(O)(CC(=O)/C=C\c2ccc3c(c2)OCO3)c2ccccc21 (stereo unspecified) | 5.8 | -69.8 | -24.5 | -3.8 | -8.2 | . | .
NS(=O)(=O)c1ccc(NC(=O)COC(=O)CNC(=O)C23CC4CC(CC(C4)C2)C3)cc1 | -3.0 | -2.1 | -11.1 | -3.2 | -7.2 | . | .
CCCCNC(=O)C1CCN(Cc2ccc(OCc3ccccc3)c(OC)c2)CC1 | -18.1 | -114.7 | -0.7 | 6.9 | -1.0 | . | .
Cc1ccc(OCC(=O)Nc2oc(-c3ccccc3)c(-c3ccccc3)c2C#N)cc1 | -6.0 | 17.2 | 9.8 | -7.2 | 19.8 | . | .
SMILES | Mdm2 MdmX PPI | aSyn UTR inh | T cruzi repl | CSC inhib | SKKanGAS inh | Mdm2 MdmX conf | FLuc counter
Cc1cccc(C(C)C)c1NC(=O)COC(=O)CCN1C(=O)C2CC=CCC2C1=O (stereo unspecified) | 27.9 | -3.0 | -15.3 | 0.2 | -12.3 | . | .
O=C(COc1ccc(F)cc1Cl)Nc1nc(-c2ccccn2)cs1 | 74.3* | 28.2 | 75.6* | 39.0 | 110.3* | 69.6* | 33.8
COc1ccccc1NC(=S)N=Nc1c(O)[nH]c2ccc(Br)cc12 | 70.4* | 8.0 | 38.7 | ? | 92.6* | 74.7* | 56.6*
CCc1ccc(OCCNc2cc(N3CCNC(C)C3)ccc2[N+](=O)[O-])cc1 (stereo unspecified) | 95.2* | . | . | . | . | 38.4 | 75.5*
CC(NC(=O)c1cc2c(s1)CS(=O)(=O)C2)c1ccccc1 (stereo unspecified) | 19.8 | -1.7 | -22.1 | 1.9 | 25.5 | . | .
Cc1ccc(NC(=O)c2cccc(S(=O)(=O)N3CCN(c4ccccc4)CC3)c2)nc1 | 23.1 | -19.4 | 11.1 | 13.9 | 28.7 | . | .
CCOc1ccc(C(=O)N(Cc2ccccc2)c2cccc(C)c2)cc1OC | 35.1 | -24.4 | 19.0 | 7.6 | 0.5 | . | .
CN(CC(=O)Nc1ccc(Cl)c(C(F)(F)F)c1)C(=O)CCN1C(=O)C2CC=CCC2C1=O (stereo unspecified) | 18.3 | 14.6 | -0.7 | 0.7 | -8.0 | . | .
Cc1cccnc1Nc1nc(-c2ccccc2)cs1 | -219.4 | -128.3 | 26.4 | 22.2 | 13.9 | . | .
COC(=O)c1ccc(C)c(NS(=O)(=O)c2ccc3c(c2)OCCO3)c1 | 63.5* | 93.5* | -69.6 | 50.5 | 7.7 | 60.5* | 78.1*
Clc1cccc2c1Sc1ccccc1CC2N1CCNCC1 (stereo unspecified) | 66.0* | -0.8 | 25.9 | -5.9 | -3.2 | 73.1* | 47.0*
O=C(NCc1ccccn1)c1cc(-c2ccccc2)nc2ccccc12 | 2.5 | -1.8 | -1.9 | 12.8 | 25.2 | . | .
